# In the library only some 5.8% were active in any assay of this set; here they are far more common.
# GASC1 inh: KDM4C (human) demethylase inhibition | AID 720574 | GST-KDM4C 2-372, H3K9me3 peptide, LANCE TR-FRET | inhibition, % at 12.5 µM | Q9H3R0 | actives 0.15% (n = 96,000);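 active = mean replicate inhibition above about 25%, with at least 55% of replicates also reaching it, limit read from the data, passing the limit was not always enough; inconclusive = only one of those two conditions met; inactive = neither condition met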
# Target sequence (Q9H3R0 2-372 limits assumed): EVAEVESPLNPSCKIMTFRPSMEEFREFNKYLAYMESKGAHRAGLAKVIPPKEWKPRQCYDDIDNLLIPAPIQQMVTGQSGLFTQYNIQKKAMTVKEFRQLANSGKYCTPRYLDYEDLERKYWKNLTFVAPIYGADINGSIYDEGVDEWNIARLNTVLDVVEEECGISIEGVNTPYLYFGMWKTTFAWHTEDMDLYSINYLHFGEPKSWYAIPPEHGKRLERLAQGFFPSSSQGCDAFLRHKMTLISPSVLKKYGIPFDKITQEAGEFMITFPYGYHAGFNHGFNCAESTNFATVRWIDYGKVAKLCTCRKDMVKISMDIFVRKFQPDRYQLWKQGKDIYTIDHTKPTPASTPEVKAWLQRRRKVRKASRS
#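 Material: GST-tagged GASC-1 (JMJD2C) catalytic fragment, aa 2-372. Input: enzyme final amount 10 nM. Medium: HEPES buffer, pH 7.5, plus ascorbate. Reagent: H3K9me3 peptide substrate, Fe(II), 2-oxoglutarate. Doses: single dose. Times: reaction 30 min RT, detection step 1 h RT. Measured by: LANCE TR-FRET. Evaluation: Fall in 671/618 emission ratio as inhibition.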
# IDH1 mut inh: IDH1 R132H (human) inhibition; O75874; IDH1 R132H reductase, diaphorase/resazurin fluorescence, 60 min; inhibition, % at 10 µM; actives 0.18% (n = 70,000); AID 624101; in the data active = inhibition above about 34%; inconclusive = no clear call, values can overlap the other calls; inactive = below about 11%;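 note: 0% = DMSO and 100% = no enzyme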
# Target sequence (O75874 whole entry R132H): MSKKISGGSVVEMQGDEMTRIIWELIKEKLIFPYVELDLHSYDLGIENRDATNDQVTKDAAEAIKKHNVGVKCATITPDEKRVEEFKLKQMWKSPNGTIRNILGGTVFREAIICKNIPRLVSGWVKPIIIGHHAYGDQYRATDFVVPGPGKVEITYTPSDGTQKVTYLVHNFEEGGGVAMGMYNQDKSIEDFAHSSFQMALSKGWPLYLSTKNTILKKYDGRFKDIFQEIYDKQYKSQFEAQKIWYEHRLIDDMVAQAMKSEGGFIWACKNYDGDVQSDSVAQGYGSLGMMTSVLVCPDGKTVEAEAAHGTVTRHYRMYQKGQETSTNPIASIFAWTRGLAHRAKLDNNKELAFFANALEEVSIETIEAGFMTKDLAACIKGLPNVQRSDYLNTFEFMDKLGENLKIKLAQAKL
# T cruzi growth-1: inhibitors of T. cruzi proliferation; T. cruzi beta-gal in NIH3T3, GalScreen luminescence, 90 h; inhibition, % at 8.34 µM; actives 5.9% (n = 77,000); AID 624255;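 active = mean inhibition above about 93%, with at least 55% of replicates each passing it, limit read from the data, passing the limit was not always enough; inconclusive = only one of those two conditions holds; inactive = neither condition holds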
# Pf Dd2 growth: blocks growth of Plasmodium falciparum Dd2 parasites. activity change, % at 10 µM. P. falciparum Dd2 growth, SYBR Green, 72 h; stronger effect = lower value. actives 2.3% (n = 94,000); in the data active = activity change below about -80%; inconclusive = no clear call, values can overlap the other calls
# T cruzi growth-2: blocks T. cruzi growth in NIH3T3 host cells. shares compounds with T cruzi growth-1. T. cruzi beta-gal in NIH3T3, GalScreen luminescence, 90 h. inhibition, % at 8.35 µM. actives 72% (n = 5,600);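 active = mean replicate inhibition above about 95% and at least 55% of replicates individually reaching it, limit read from the data; inconclusive = only one of the two criteria is met; inactive = neither criterion is met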
# T cruzi growth-3: inhibitors of T. cruzi proliferation; actives 21% (n = 5,600); T. cruzi beta-gal in NIH3T3, GalScreen luminescence, 90 h; shares compounds with T cruzi growth-1; inhibition, % at 2.09 µM; AID 651740;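 active = mean inhibition above about 95%, with at least 55% of replicates also reaching it, limit read from the data; inconclusive = meets just one of the two conditions; inactive = meets neither condition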;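 note: plate controls were neutral control median for no effect and positive control median for full effect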
# 3T3 cytotox: kills mouse NIH/3T3 fibroblasts; cytotoxicity (signal decrease), % at 8.35 µM; shares compounds with T cruzi growth-1; NIH/3T3 viability, CellTiter-Glo ATP luminescence, 90 h; actives 14% (n = 5,600);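 active = mean signal decrease across replicates above about 35% based on untreated-well scatter, with enough replicates individually passing, limit read from the data; inconclusive = no rule stated though some were filed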;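 note: 0% = median of neutral control wells and 100% = median of positive control wells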
# NIH3T3 tox 2: cytotoxicity in mouse NIH/3T3 fibroblasts | shares compounds with T cruzi growth-1 | NIH/3T3 viability, CellTiter-Glo ATP luminescence, 90 h | inhibition, % at 24.9 µM | actives 56% (n = 5,600);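 active = mean loss of cell viability signal at or above a set limit, and enough replicates individually reaching it; inconclusive = meets only the mean limit or only the replicate share; inactive = meets neither condition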;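 note: 0% = median of neutral control wells and 100% = median of positive control wells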
# * hit, by the source's call; ? = inconclusive; . = no result given.
SMILES,GASC1 inh,IDH1 mut inh,T cruzi growth-1,Pf Dd2 growth,T cruzi growth-2,T cruzi growth-3,3T3 cytotox,NIH3T3 tox 2
Cc1nc(-c2ccccc2)sc1C(=O)C1C(=O)C(=O)N(CCN(C)C)C1c1ccc(Cl)cc1 (stereo unspecified),.,-0.3,.,.,.,.,.,.
COc1ccc(S(=O)(=O)N(C)C[C@H]2OCCCC[C@@H](C)Oc3ccc(NS(=O)(=O)c4ccccc4)cc3C(=O)N([C@H](C)CO)C[C@H]2C)cc1,-1.4,.,115.3*,.,107.8*,63.6,7.3,-2.5
C[C@@H]1CN([C@@H](C)CO)C(=O)c2cccc(NC(=O)c3ccc(-c4nccs4)cc3)c2O[C@H]1CN(C)C(=O)Nc1ccc(F)cc1,1.6,-2.4,4.3,-27.1,.,.,.,.
C/C=C/c1ccc([C@H]2[C@@H](CO)N(c3nc(CC)cs3)[C@H]2C#N)cc1,2.7,.,100.8*,-24.0,80.7,32.3,-13.8,25.6*
O=C(C1CCC1)N1CCCCN2[C@@H](CO)[C@@H](c3ccc(-c4ccncc4)cc3)[C@@H]2C1,-0.7,.,109.2*,7.2,105.0*,86.5,20.2,50.8*
Cc1ccc(S(=O)(=O)N(C)C[C@H]2OCc3ccccc3-c3c(n(C)c4ccccc34)C(=O)N([C@H](C)CO)C[C@H]2C)cc1,1.5,-2.4,61.6,-7.9,.,.,.,.
COCC#Cc1ccc2c(c1)O[C@H](CN(C)CC1CCCC1)[C@@H](C)CN([C@H](C)CO)S2(=O)=O,-1.5,-0.2,?,-58.4,98.9*,53.4,23.4,50.1*
C=C1C(=O)C23CC(O)C4C(C)(C(=O)OC5OC(CO)C(O)C(O)C5O)CCCC4(C)C2=CCC1(O)C3 (stereo unspecified),.,15.1,.,.,.,.,.,.
OC[C@@H]1[C@@H](c2ccc(-c3cccnc3)cc2)[C@H]2CN(CC3CC3)CCCCN12,-0.7,.,44.2,-48.8,.,.,.,.
COc1ccc(NC(=O)Nc2ccc3c(c2)C(=O)N([C@@H](C)CO)C[C@@H](C)[C@H](CN(C)C(=O)Nc2ccc(F)cc2)OCCCC[C@H](C)O3)cc1,-1.3,0.1,.,-3.7,.,.,.,.
COc1cccc(CN2CCCCN3[C@@H](CO)[C@H](c4ccc(C#Cc5cccnc5)cc4)[C@@H]3C2)c1,-0.4,.,116.6*,-69.1,109.4*,44.3,19.0,103.4*
Cc1ccc(-c2ccc3c(c2)O[C@@H](CN(C)Cc2ccncc2)[C@@H](C)CN([C@@H](C)CO)S3(=O)=O)cc1,-0.9,1.8,120.2*,-66.2,92.5,91.3,63.8*,90.3*
C[C@@H]1CN([C@@H](C)CO)C(=O)CCCn2nncc2CO[C@H]1CN(C)Cc1ccc(C(=O)Nc2ccccc2N)cc1,4.0,.,110.1*,-10.6,101.0*,106.6*,9.1,35.8*
C[C@@H]1CN([C@@H](C)CO)C(=O)c2cc(N(C)C)ccc2O[C@@H](C)CCCCO[C@@H]1CN(C)C(=O)NC1CCCCC1,14.0,-2.7,103.4*,5.7,11.4,-6.6,5.1,-19.1
C[C@H](CO)N1C[C@H](C)[C@@H](CN(C)C)OCc2ccccc2-c2c(n(C)c3ccccc23)C1=O,2.1,0.4,?,-22.6,12.3,24.8,-4.0,12.8
COc1ccc(S(=O)(=O)N(C)CC(=O)Nc2ccc3c(c2)OCCO3)cc1C,.,-0.3,.,.,.,.,.,.
C/C=C/c1ccc([C@@H]2[C@@H](CO)N(c3ncc(CC)s3)[C@H]2C#N)cc1,-0.5,.,99.0*,-3.3,78.4,57.9,1.6,12.3
CCC(=O)N1CCCCN2[C@@H](CO)[C@H](c3ccc(-c4ccc(F)cc4)cc3)[C@@H]2C1,-0.6,.,100.5*,16.4,83.0,61.9,21.2,60.6*
C[C@@H]1CN([C@H](C)CO)S(=O)(=O)c2ccc(-c3ccccc3)cc2O[C@H]1CN(C)Cc1cccnc1,-2.5,.,91.9*,-63.4,87.2,88.7,59.1*,100.9*
O=C(CSc1nnc(-c2ccncc2)n1-c1ccc(F)cc1)c1ccccc1,.,8.4,.,.,.,.,.,.
COCC(=O)N1CCCCN2[C@H](C1)[C@@H](c1ccc(C#Cc3ccccc3)cc1)[C@@H]2CO,1.2,.,59.0,23.3,.,.,.,.
CCCNC(=O)N1[C@H](C#N)[C@@H](c2ccc(C#Cc3cccc(F)c3)cc2)[C@@H]1CO,-2.5,.,100.4*,-54.4,102.0*,92.1,9.1,-2.4
COc1ccccc1NC(=O)C1=C(C)Nc2ncnn2C1c1ccncc1 (stereo unspecified),.,-0.5,.,.,.,.,.,.
COc1ccc(S(=O)(=O)N(C)C[C@H]2Oc3cc(-c4ccccc4OC)ccc3S(=O)(=O)N([C@H](C)CO)C[C@@H]2C)cc1,-2.2,.,122.8*,-74.1,100.5*,45.7,46.6*,57.3*
O=C(COc1cc(O)c2c(=O)c3ccccc3oc2c1)c1ccc(Br)cc1,.,0.2,.,.,.,.,.,.
SMILES,GASC1 inh,IDH1 mut inh,T cruzi growth-1,Pf Dd2 growth,T cruzi growth-2,T cruzi growth-3,3T3 cytotox,NIH3T3 tox 2
CN1C(=O)c2cc(NC(=O)Nc3ccc(Cl)cc3)ccc2OC[C@H]2O[C@@H](CC(=O)NCCN3CCCCC3)CC[C@H]21,0.0,.,-12.0,0.3,.,.,.,.
C[C@H]1CN([C@@H](C)CO)C(=O)c2cc(NC(=O)Cc3cn(C)c4ccccc34)ccc2O[C@H]1CN(C)Cc1ccc(C(F)(F)F)cc1,-0.7,-0.2,?,-4.8,100.7*,46.7,-10.0,34.2
CC(C)(C)c1ccc(S(=O)(=O)N2CCN(c3ccc([N+](=O)[O-])c(NCc4cccnc4)c3)CC2)cc1,.,-0.1,.,.,.,.,.,.
C[C@H]1CN([C@@H](C)CO)C(=O)c2cccc(NC(=O)c3nc4ccccc4s3)c2O[C@H]1CN(C)Cc1ccccc1,0.7,.,76.8,-22.5,.,.,.,.
COC(=O)c1ccc(/C=N/NC(=O)c2ccc(C(=O)NO)cc2)cc1,.,0.1,.,.,.,.,.,.
O=C(C[C@H]1C[C@@H]2c3cc(NC(=O)c4cccnc4)ccc3O[C@@H]2[C@H](CO)O1)NCc1cccnc1,-4.1,-0.7,97.8*,11.2,15.2,-20.5,6.3,7.2
O=C(C[C@@H]1CC[C@@H]2[C@H](COC[C@@H](O)CN2C(=O)Nc2ccc(Cl)cc2)O1)NCCc1ccncc1,-0.1,.,118.5*,18.9,94.2,80.3,-13.5,-8.3
C[C@@H]1CN([C@@H](C)CO)C(=O)c2cc(NC(=O)Nc3ccccc3)ccc2O[C@@H](C)CCCCO[C@H]1CN(C)Cc1ccccc1,-0.2,.,.,-66.6,.,.,.,.
C[C@@H]1CN([C@H](C)CO)C(=O)c2cc(/C=C/c3ccccc3)cnc2O[C@H]1CN(C)Cc1ccncc1,0.9,2.8,112.9*,-11.2,105.3*,66.0,14.4,30.4*
Cc1noc(C)c1S(=O)(=O)Nc1ccc2c(c1)C(=O)N([C@H](C)CO)C[C@H](C)[C@H](CN(C)C(=O)Nc1ccccc1)OCCCC[C@H](C)O2,-0.5,1.4,37.2,-35.3,.,.,.,.
C[C@@H]1CN([C@H](C)CO)S(=O)(=O)c2ccc(C#Cc3ccccc3)cc2O[C@@H]1CN(C)C(=O)Nc1ccc2c(c1)OCO2,17.6,0.0,130.2*,-76.1,105.7*,106.6*,5.0,4.1
O=C(NCCN1CCCCC1)[C@@H]1[C@@H](CO)[C@@H]2Cn3c(cccc3=O)[C@H]1N2C(=O)C1CCCCC1,-1.5,.,62.7,9.2,.,.,.,.
Cn1c(SCC(=O)O)nnc1-c1ccccc1,.,1.0,.,.,.,.,.,.
C[C@H](CO)N1C[C@H](C)[C@@H](CN(C)C(=O)Nc2ccc3c(c2)OCO3)Oc2cc(C3=CCCC3)ccc2S1(=O)=O,0.4,-0.3,113.9*,-46.7,96.1*,44.9,-1.2,17.2
